Data on seven compounds can be found in ChEMBL document CHEMBL1157157, “N-Aroyl-3,5-bis(benzylidene)-4-piperidones: a novel class of antimycobacterial agents” (Bioorg Med Chem, 2008).

In general, logP refers to the decadic logarithm of the partition coefficient of the neutral form, usually between octanol and water. A word on the inhibition: it is how much of the control response was suppressed. Higher therefore signals strong suppression. As a reminder, the MIC is the lowest concentration found to suppress growth. Read a low MIC as inhibition by little substance.

Data set [1] is described as follows: Lipophilicity, log P of the compound. Particulars: octanol/water. The class given is physicochemical. In short, it runs like this:
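log P calculated with ACD algorithm and database statistics; not measured experimentally.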

The subject of data set [2] is Mus musculus. Kind of data set: Neurotoxicity in mouse at 300 mg/kg after 0.5 hrs. Particulars: in vivo. The data set is classed as toxicity, organism-based. More on the design: dose 300 mg/kg. In short, it runs like this: (§1)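 Mice dosed intraperitoneally at 30, 100 and 300 mg/kg; 1a and 1b given as hydrochloride salts. Observed 0.5 and 4 h after dosing. Value is number of animals showing neurological deficit over number dosed. Deaths also recorded.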

The test system of data set [3] is Mus musculus. Kind of data set: Neurotoxicity in mouse at 300 mg/kg after 4 hrs. The data set is classed as toxicity, organism-based. More on the design: dose 300 mg/kg. The conditions noted are these: in vivo. In outline: as §1
Data set [4] relates to Rattus norvegicus. Kind of data set: Neurotoxicity in rat at 30 mg/kg, po after 4 hrs. The data set is classed as toxicity, organism-based. More on the design: dose 30 mg/kg, route oral. The conditions noted are these: in vivo. In outline:
(§2)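 Rats dosed orally at 30 or 50 mg/kg and examined for neurotoxicity 0.25, 0.5, 1, 2 and 4 h after dosing. Four animals per group, with three rats at one 0.5 h time point.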

The test system of data set [5] is Mycobacterium tuberculosis. As to the kind of experiment: Antimycobacterial activity against Mycobacterium tuberculosis H37Rv at 6.25 ug/ml by broth microdilution assay. The data set is classed as functional. In short, it runs like this:
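Single-concentration screen at 6.25 µg/mL against M. tuberculosis H37Rv (ATCC 27294), broth microdilution in BACTEC 12B medium. Read-out is % growth inhibition versus controls. At least 90% inhibition counted as active.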

Data set [6] relates to Mus musculus. As to the kind of experiment: Neurotoxicity in mouse at 100 mg/kg after 0.5 hrs. The data set is classed as toxicity, organism-based. More on the design: dose 100 mg/kg. The conditions noted are these: in vivo. In short, it runs like this: as §1
Data set [7] relates to Mus musculus. As to the kind of experiment: Neurotoxicity in mouse at 100 mg/kg after 4 hrs. More on the design: dose 100 mg/kg. Particulars: in vivo. The class given is toxicity, organism-based. In short, it runs like this:
as §1

Data set [8] deals with Rattus norvegicus. As to the kind of experiment: Neurotoxicity in rat at 30 mg/kg, po after 2 hrs. The class given is toxicity, organism-based. More on the design: dose 30 mg/kg, route oral. The conditions noted are these: in vivo. In short, it runs like this:
as §2

In data set [9] the test system is Rattus norvegicus. As to the kind of experiment: Neurotoxicity in rat at 30 mg/kg, po after 0.25 hrs. More on the design: dose 30 mg/kg, route oral. The class given is toxicity, organism-based. Particulars: in vivo. In short, it runs like this: as §2
Data set [10] deals with Mycobacterium tuberculosis. As to the kind of experiment: Antimycobacterial activity against Mycobacterium tuberculosis H37Rv by broth microdilution assay. The class given is functional. In outline: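 M. tuberculosis H37Rv (ATCC 27294) grown in BACTEC 12B medium, broth microdilution. MIC taken as the lowest concentration giving a 90% reduction in fluorescence relative to controls. Rifampin served as reference drug.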
In general terms: Dilution methods test growth across graded concentrations, often in twofold steps.

The test system of data set [11] is Liver. Kind of data set: Stimulation of respiration in rat liver mitochondria assessed as effect on swelling at 5 uM. The data set is classed as functional. In outline: (§3)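 Rat liver mitochondria isolated by differential centrifugation (respiratory control ratio 5–7). Swelling of fresh mitochondria followed at 30 °C in 125 mM sucrose, 65 mM KCl, 10 mM Hepes, 5 mM potassium phosphate, 1 mM MgCl2, pH 7.2, with 5 mM succinate. Compounds tested at 5, 10 and 100 μM; DMSO solvent control.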

Data set [12] has as its system Liver. Kind of data set: Stimulation of respiration in rat liver mitochondria assessed as effect on swelling at 10 uM. The class given is functional. In short, it runs like this:
as §3

Data set [13] has as its system Liver. As to the kind of experiment: Stimulation of respiration in rat liver mitochondria assessed as effect on swelling at 100 uM. The class given is functional. In outline:
as §3

Data set [14] has as its system Mycobacterium tuberculosis. Kind of data set: Antimycobacterial activity against Mycobacterium tuberculosis H37Rv at 12.5 ug/ml by broth microdilution assay. The class given is functional. In short, it runs like this: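 Primary screen against M. tuberculosis H37Rv (ATCC 27294) at a single concentration of 12.5 µg/mL in BACTEC 12B medium by broth microdilution. Growth inhibition expressed as % relative to controls. Hydrochloride salt used where applicable.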

The test system of data set [15] is Rattus norvegicus. As to the kind of experiment: Neurotoxicity in rat at 30 mg/kg, po after 0.5 hrs. The class given is toxicity, organism-based. More on the design: dose 30 mg/kg, route oral. Particulars: in vivo. In short, it runs like this:
as §2

Data set [16] has as its system Rattus norvegicus. As to the kind of experiment: Neurotoxicity in rat at 50 mg/kg, po after 1 hr. The data set is classed as toxicity, organism-based. More on the design: dose 50 mg/kg, route oral. Particulars: in vivo. In short, it runs like this:
as §2

≈ marks a conversion by molar mass, not a printed value. Calls of active or inactive are those of the source. No cut-off for these calls is given here.

With `CC[N+](C)(CC)CCOc1ccc(C(=O)N2C/C(=C\c3ccc([N+](=O)[O-])cc3)C(=O)/C(=C/c3ccc([N+](=O)[O-])cc3)C2)cc1.[I-]`, the logP in data set [1] (read-out: logP) was determined as 1.8. In addition, the Activity entry in the data set on Mus musculus [2] was “Toxic”; in the data set with Mus musculus [3], “Toxic”; in the data set with Rattus norvegicus [4], “Non-toxic”. In addition, in data set [5], the inhibition at 6.25 µg/mL was found to be 0%.
On to `Cl.O=C1/C(=C/c2ccc(Cl)cc2)CN(C(=O)c2ccc(OCCN3CCOCC3)cc2)C/C1=C\c1ccc(Cl)cc1`, for which the lipophilicity (logP) in data set [1] (read-out: logP) turned out to be 6.4. Besides, the Activity result in the data set with Mus musculus [6], in the data set with Mus musculus [2], in the data set on Mus musculus [7], with Mus musculus [3] and with Rattus norvegicus [8] was “Non-toxic” throughout. Also, in data set [5], 6.25 µg/mL produced 0% inhibition.
As to `CN(C)CCOc1ccc(C(=O)N2C/C(=C\c3ccccc3)C(=O)/C(=C/c3ccccc3)C2)cc1.Cl`, the Activity result in the data set on Rattus norvegicus [9], in the data set on Mus musculus [6], with Mus musculus [2], in the data set with Mus musculus [7] and in the data set with Mus musculus [3] was “Non-toxic” in each case. This compound yielded an MIC in data set [10] of 1.56 µg/mL. Further, the logP in data set [1] was 5.9. Besides, the inhibition at 6.25 µg/mL in data set [5] was determined as 98%. Also, the result with Liver [11], in the data set with Liver [12] and in the data set on Liver [13] was inactive.
`Cl.O=C1/C(=C/c2ccc(Cl)cc2)CNC/C1=C\c1ccc(Cl)cc1` came in with an inhibition at 12.5 µg/mL in [14] of 99%. Moreover, the MIC in data set [10] amounted to 6.25 µg/mL. Further, in data set [1], the lipophilicity (logP) is 6.8. Also, the Activity result in the data set on Mus musculus [6], in the data set with Mus musculus [2], in the data set with Mus musculus [7] and in the data set with Mus musculus [3] was “Non-toxic” in each case.
As for `CN(C)CCOc1ccc(C(=O)N2C/C(=C\c3ccc([N+](=O)[O-])cc3)C(=O)/C(=C/c3ccc([N+](=O)[O-])cc3)C2)cc1.Cl`, the Activity entry with Rattus norvegicus [15], in the data set on Mus musculus [6] and in the data set with Mus musculus [7] was “Non-toxic” throughout. In data set [1] (read-out: logP), the logP stood at 5.5. Further, the inhibition at 6.25 µg/mL in data set [5] is 27%.
For the compound `O=C1/C(=C/c2ccc([N+](=O)[O-])cc2)CNC/C1=C\c1ccc([N+](=O)[O-])cc1`, the inhibition at 12.5 µg/mL in [14] is 100%. Further, in data set [10], the MIC worked out at 0.2 µg/mL (≈ 0.547 µM). The logP in data set [1] is given as 5.3. Besides, the Activity result in the data set on Mus musculus [6], in the data set on Mus musculus [2], in the data set on Mus musculus [7] and with Mus musculus [3] was “Non-toxic” throughout. In addition, the outcome in the data set with Liver [11], with Liver [12] and in the data set with Liver [13] was inactive.
On to `CCN(CC)CCOc1ccc(C(=O)N2C/C(=C\c3ccccc3)C(=O)/C(=C/c3ccccc3)C2)cc1.Cl`, for which, in data set [1], the logP is 7. In addition, the Activity result in the data set on Mus musculus [7], with Mus musculus [3] and in the data set on Rattus norvegicus [16] was “Non-toxic” each time. In data set [5], the inhibition at 6.25 µg/mL is 99%.
